Results: ChEMBL document CHEMBL1157178, “Novel thiosemicarbazone derivatives as potential antitumor agents: Synthesis, physicochemical and structural properties, DNA interactions and antiproliferative activity” (Bioorg Med Chem, 2008)
Calls of active or inactive are those of the source. The calls are words filed in the database; no cut-off is given here.

System: DNA
Experiment: Binding affinity to calf thymus DNA in aqueous solution at pH 7.0 by thermal denaturation
Type: nucleic-acid assay
Settings: Bos taurus
In short: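 ct-DNA in sodium cacodylate buffer, pH 7.0, I = 0.05 mol dm^-3, concentration taken as phosphate. Compound added at r[compd]/[ct-DNA] = 0.3. Melting followed by absorbance at 260 nm, with ligand absorbance subtracted and curves normalized. Tm taken as the transition midpoint (first derivative or tangent method). ΔTm = Tm(complex) − Tm(free DNA), averaged over at least two runs.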

Activity | SMILES
inactive | CCN(CC)c1ccc(/C=N/NC(=S)Nc2ccccc2)c(O)c1
inactive | NC(=S)N/N=C/c1ccccc1O
inactive | Oc1ccccc1/C=N/NC(=S)Nc1ccccc1

System: MCF7
Experiment: Antiproliferative activity against human MCF7 cells after 72 hrs by MTT test
Type: functional, cell-based
Settings: MCF7, 72 h
In short: (§1)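 Cells grown as monolayers in DMEM with 10% FBS, 2 mM L-glutamine, penicillin and streptomycin at 37 °C, 5% CO2. Seeded on day 0 at 1 · 10⁴/mL (HeLa, Hep-2, MiaPaCa-2, SW620), 2 · 10⁴/mL (MCF-7) or 3 · 10⁴/mL (WI 38). Five dilutions (10^-8 to 5 · 10^-6 mol/l), 72 h, MTT read-out. Quadruplicate, three experiments. IC50 by linear regression of percentage growth.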

IC50 | SMILES
0.4 µM | CCN(CC)c1ccc(/C=N/NC(N)=S)c(O)c1
> 5 µM | NC(=S)N/N=C/c1c(O)ccc2ccccc12
1.2 µM | CCN(CC)c1ccc(/C=N/NC(=S)Nc2ccccc2)c(O)c1
3 µM | COc1cccc(/C=N/NC(=S)Nc2ccccc2)c1O
≥ 5 µM | NC(=S)N/N=C/c1ccccc1O
4 µM | Oc1ccccc1/C=N/NC(=S)Nc1ccccc1

System: HeLa
Experiment: Antiproliferative activity against human HeLa cells after 72 hrs by MTT test
Type: functional, cell-based
Settings: not given
In short: as §1

IC50 | SMILES
2 µM | CCN(CC)c1ccc(/C=N/NC(N)=S)c(O)c1
0.2 µM | NC(=S)N/N=C/c1c(O)ccc2ccccc12
0.7 µM | CCN(CC)c1ccc(/C=N/NC(=S)Nc2ccccc2)c(O)c1
1.7 µM | COc1cccc(/C=N/NC(=S)Nc2ccccc2)c1O
≥ 5 µM | NC(=S)N/N=C/c1ccccc1O
1.5 µM | Oc1ccccc1/C=N/NC(=S)Nc1ccccc1

System: MIA PaCa-2
Experiment: Antiproliferative activity against human MiaPaCa2 cells after 72 hrs by MTT test
Type: functional, cell-based
Settings: MIA PaCa-2, 72 h
In short: as §1

IC50 | SMILES
> 5 µM | CCN(CC)c1ccc(/C=N/NC(N)=S)c(O)c1
> 5 µM | NC(=S)N/N=C/c1c(O)ccc2ccccc12
0.2 µM | CCN(CC)c1ccc(/C=N/NC(=S)Nc2ccccc2)c(O)c1
2.5 µM | COc1cccc(/C=N/NC(=S)Nc2ccccc2)c1O
> 5 µM | NC(=S)N/N=C/c1ccccc1O
2.4 µM | Oc1ccccc1/C=N/NC(=S)Nc1ccccc1

System: WI-38
Experiment: Antiproliferative activity against human WI38 cells after 72 hrs by MTT test
Type: functional, cell-based
Settings: WI-38, 72 h
In short: as §1

SMILES | IC50
CCN(CC)c1ccc(/C=N/NC(N)=S)c(O)c1 | 0.2 µM
NC(=S)N/N=C/c1c(O)ccc2ccccc12 | ≥ 5 µM
CCN(CC)c1ccc(/C=N/NC(=S)Nc2ccccc2)c(O)c1 | 0.3 µM
COc1cccc(/C=N/NC(=S)Nc2ccccc2)c1O | 1.4 µM
NC(=S)N/N=C/c1ccccc1O | ≥ 5 µM
Oc1ccccc1/C=N/NC(=S)Nc1ccccc1 | 1.3 µM

System: HEp-2
Experiment: Antiproliferative activity against human Hep2 cells after 72 hrs by MTT test
Type: functional, cell-based
Settings: HEp-2, 72 h
In short: as §1

SMILES | IC50
CCN(CC)c1ccc(/C=N/NC(N)=S)c(O)c1 | 0.9 µM
NC(=S)N/N=C/c1c(O)ccc2ccccc12 | 0.2 µM
CCN(CC)c1ccc(/C=N/NC(=S)Nc2ccccc2)c(O)c1 | 0.3 µM
COc1cccc(/C=N/NC(=S)Nc2ccccc2)c1O | 1.6 µM
NC(=S)N/N=C/c1ccccc1O | ≥ 5 µM
Oc1ccccc1/C=N/NC(=S)Nc1ccccc1 | 2.4 µM

System: SW-620
Experiment: Antiproliferative activity against human SW620 cells after 72 hrs by MTT test
Type: functional, cell-based
Settings: SW-620, 72 h
In short: as §1

IC50 | SMILES
3 µM | CCN(CC)c1ccc(/C=N/NC(N)=S)c(O)c1
4.7 µM | NC(=S)N/N=C/c1c(O)ccc2ccccc12
0.6 µM | CCN(CC)c1ccc(/C=N/NC(=S)Nc2ccccc2)c(O)c1
1.6 µM | COc1cccc(/C=N/NC(=S)Nc2ccccc2)c1O
> 5 µM | NC(=S)N/N=C/c1ccccc1O
2 µM | Oc1ccccc1/C=N/NC(=S)Nc1ccccc1
